Results from different studies.
Lines come from different studies, so protocols differ.
Target: Mitogen-activated protein kinase 14 (MAPK14, Homo sapiens, UniProt Q16539)

| SMILES | assay | setting | remaining binding |
| --- | --- | --- | --- |
| O=C(c1ccc(Nc2ncc(Cl)c(-c3cc4ccccc4s3)n2)cc1)N1CCC(N2CCCC2)CC1 | binding, competition with immobilised ligand | 1 µM | 100% |
| N[C@H]1CCN(c2nccc(-c3cnn4ncccc34)n2)C1 | binding | 1 µM | 100% |
| COc1ccc2cc(OCC3(C(=O)O)CN(C(=O)c4ccc(F)cc4)C3)ccc2c1 | cell-free assay, competition with immobilised ligand | 1 µM | 100% |
| c1cnn2ncc(-c3ccnc(N4CCC45COC5)n3)c2c1 | binding | 1 µM | 87% |
| c1cncc(-c2cccc(Nc3nccc(NC4CCCCC4)n3)c2)c1 | binding, competition with immobilised ligand | 10 µM | 85% |
| O=C(NCC1CCOCC1)c1n[nH]cc1NC(=O)c1c(F)cccc1F | binding, competition with immobilised ligand | 1 µM | 100% |
| CCN1CCN(Cc2ccc(C(=O)Nc3ccc(C)c(Oc4ccc5c(c4)CC(=O)N5)c3)cc2C(F)(F)F)CC1 | binding, competition with immobilised ligand | 1 µM | 18% |
| CC1CCCN1c1nccc(-c2cnn3ncccc23)n1 (stereo not shown) | binding | 1 µM | 100% |
| CNC(=O)c1ccc(Nc2ncc(C(F)(F)F)c(NCc3nccnc3N(C)S(C)(=O)=O)n2)cc1 | cell-free assay, competition with immobilised ligand | 0.1 µM | 100% |
| CN(C)c1nccc(-c2cnn3ncccc23)n1 | binding | 1 µM | 91% |
| O=C(N1CCS(=O)(=O)CC1)N1C[C@H](c2ccc(OC(F)(F)F)cc2)C[C@H](c2nc(C3CC3)no2)C1 | cell-free assay, competition with immobilised ligand | 1 µM | 100% |
| C[C@H]1CCN(c2nccc(-c3cnn4ncccc34)n2)C1 | binding | 1 µM | 100% |
| COc1cc(-c2cn(C3CCc4ccccc4N(CC(F)(F)F)C3=O)nn2)ccc1-n1ccc(C)n1 (stereo not shown) | cell-free assay, competition with immobilised ligand | 1 µM | 94% |
| COc1ncc2cc3ccccc3nc2c1C#N | cell-free assay, competition with immobilised ligand | 5 µM | 100% |
| CC(=O)Nc1c(C(C)=O)c(=O)n(C)c2nc(-c3ccc(Cl)cc3Cl)c(-c3ccc(Cl)cc3)cc12 | cell-free assay, competition with immobilised ligand | 1 µM | 100% |
| FC(F)(F)Oc1cccc(-c2cnc3ccc(-c4ccncc4)nn23)c1 | cell-free assay, competition with immobilised ligand | 5 µM | 94% |
| Cc1cnc(Nc2ccc(C(=O)N3CCC(N4CCCC4)CC3)cc2)nc1-c1cc2ccccc2s1 | binding, competition with immobilised ligand | 1 µM | 100% |
| CNC(=O)[C@@H]1CC[C@@H](n2c(-c3ccc4cnccc4c3)nc3ccc(C(=O)NCc4cccc(C(N)=O)c4)cc32)C1 | binding, competition with immobilised ligand | 1 µM | 99% |
| CNCc1ccccc1-c1csc([C@@H](C)Nc2nc(C)nc3cc(OC)c(OC)cc23)c1 | cell-free assay, competition with immobilised ligand | 1 µM | 87% |
| CN(c1nccc(-c2cnn3ncccc23)n1)C1CC1 | binding | 1 µM | 100% |
| N#Cc1ccccc1CSc1nnc2c(n1)[nH]c1ccccc12 | binding, competition with immobilised ligand | 10 µM | 100% |
| Cc1c[nH]c2nccc(Oc3c(F)cc(Nc4cc(Cl)nc(N)n4)cc3F)c12 | cell-free assay, competition with immobilised ligand | 0.1 µM | 100% |
| O=C(NCCCN1CCOCC1)c1ccc(Nc2ncc(Cl)c(-c3ccc(Cl)s3)n2)cc1 | binding, competition with immobilised ligand | 1 µM | 100% |
| Cc1cnn2ncc(-c3ccnc(N(C)C)n3)c2c1 | binding | 1 µM | 100% |
| C[C@@H]1CN(c2ccc3ncc(-c4ccc5[nH]nc(C6CC6)c5c4)n3n2)C[C@H](C)O1 | binding, competition with immobilised ligand | 50 nM | 100% |
